These results are taken from ChEMBL document CHEMBL1177759, “Design and synthesis of disubstituted (4-piperidinyl)-piperazine derivatives as potent acetyl-CoA carboxylase inhibitors” (Bioorg Med Chem Lett, 2010).

In one data set the target is Acetyl-CoA carboxylase (Homo sapiens, UniProt Q13085+O00763). Briefly: Inhibition of human ACC1/2-mediated malonyl-CoA synthesis. The data set is classed as protein assay. The essentials: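 Partially purified human liver ACC enzymes; read-out is malonyl-CoA synthesis by ACC1/2; IC50 taken as mean of at least two independent experiments.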
Data set [1] can be described thus: Metabolic stability in human liver microsomes assessed as compound remaining after 15 mins. The class given is ADME, Microsome. To be noted: read-out: Stability. The procedure, abridged:
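Compound at […] incubated 15 min at 37 °C with human liver microsomes at 1 mg protein/mL. Cofactors: 1.5 mM glucose-6-phosphate, 0.16 mM NADP, 1 U/mL G6P dehydrogenase. Buffer: 250 mM phosphate, 2.4 mM MgCl2, 69 mM KCl. Parent measured by LC-MS/MS; % remaining relative to 0 min.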

Data set [2] in a line: Permeability by PAMPA method. To be noted: read-out: permeability. The class given is ADME. The essentials: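 Parallel artificial membrane permeation at pH 6.2; effective permeability Pe reported in 10^-6 cm/s.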
Data set [3] can be described thus: Inhibition of human ACC in HepG2 cells assessed as decrease in fatty acid synthesis by [14C]acetate incorporation assay. The data set is classed as cell-based. The procedure, abridged: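 HepG2 cells; fatty acid synthesis followed as loss of [14C]acetate incorporation into cellular lipids; IC50 derived.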

`CC(=O)N1CCC(C(=O)N2CCC(N3CCN(C(=O)c4cc(-c5ccccc5)nc(-c5ccc6c(c5)c(C)cn6C)c4)CC3)CC2)CC1`: the IC50 against Acetyl-CoA carboxylase was determined as 127 nM.

As for `CC(=O)N1CCC(C(=O)N2CCC(N3CCN(C(=O)c4cc(-c5ccccc5)nc(-c5ccc6[nH]c(C)c(C)c6c5)c4)CC3)CC2)CC1`, in data set [1], the remaining at 0.25 h is 99%. At Acetyl-CoA carboxylase, this compound displayed an IC50 of 33 nM.

On to `CC(=O)N1CCC(C(=O)N2CCC(N3CCN(C(=O)c4cc(-c5ccccc5)nc(-c5ccc6c(c5)c(C)c(C)n6C)c4)CC3)CC2)CC1`, for which the IC50 against Acetyl-CoA carboxylase was 105 nM.

In turn, `CCc1c(C)[nH]c2ccc(-c3cc(C(=O)N4CCN(C5CCN(C(=O)C6CCN(C(C)=O)CC6)CC5)CC4)cc(-c4ccccc4)n3)cc12` came in with an IC50 against Acetyl-CoA carboxylase of 169 nM.

Take `CC(=O)N1CCC(C(=O)N2CCC(N3CCN(C(=O)c4cc(-c5ccccc5)nc(-c5ccc6[nH]c(C)c(C#N)c6c5)c4)CC3)CC2)CC1`: on Acetyl-CoA carboxylase, the IC50 came out at 9.7 nM.

For the compound `CC(=O)N1CCC(C(=O)N2CCC(N3CCN(C(=O)c4cc(-c5ccccc5)nc(-c5ccc6[nH]c(CN(C)C)c(C)c6c5)c4)CC3)CC2)CC1`, the IC50 on Acetyl-CoA carboxylase worked out at 8.4 nM.

With `CC(=O)N1CCC(C(=O)N2CCC(N3CCN(C(=O)c4cc(-c5ccc(C(F)(F)F)cc5)nc(-c5ccc6[nH]ccc6c5)c4)CC3)CC2)CC1`, the IC50 on Acetyl-CoA carboxylase is 72 nM.

Regarding `CC(=O)N1CCC(C(=O)N2CCC(N3CCN(C(=O)c4cc(-c5ccc(C)c(F)c5)nc(-c5ccc6[nH]ccc6c5)c4)CC3)CC2)CC1`, the IC50 on Acetyl-CoA carboxylase is 49 nM.

Consider `COc1ccc(-c2cc(C(=O)N3CCN(C4CCN(C(=O)C5CCN(C(C)=O)CC5)CC4)CC3)cc(-c3ccc4[nH]ccc4c3)n2)cc1OC`, for which, at Acetyl-CoA carboxylase, the IC50 was found to be 30 nM.

For `CC(=O)N1CCC(C(=O)N2CCC(N3CCN(C(=O)c4cc(-c5ccccc5)nc(-c5ccc6c(ccn6C)c5)c4)CC3)CC2)CC1`, the remaining at 0.25 h in data set [1] was 85%. This compound also yielded an IC50 on Acetyl-CoA carboxylase of 69 nM.

`CC(=O)N1CCC(C(=O)N2CCC(N3CCN(C(=O)c4cc(-c5ccccc5)nc(-c5ccc6[nH]c(C)cc6c5)c4)CC3)CC2)CC1` came in with an IC50 on Acetyl-CoA carboxylase of 59 nM.

`CC(=O)N1CCC(C(=O)N2CCC(N3CCN(C(=O)c4cc(-c5ccccc5)nc(-c5ccc6[nH]cc(C)c6c5)c4)CC3)CC2)CC1`: in data set [1], the remaining at 0.25 h turned out to be 72%. Moreover, on Acetyl-CoA carboxylase, the IC50 was found to be 36 nM.

`CC(=O)N1CCC(C(=O)N2CCC(N3CCN(C(=O)c4cc(-c5ccccc5)nc(-c5ccc6c(c5)cc(C)n6C)c4)CC3)CC2)CC1` gave an IC50 on Acetyl-CoA carboxylase of 117 nM.

The compound `CC(=O)N1CCC(C(=O)N2CCC(N3CCN(C(=O)c4cc(-c5ccccc5)nc(-c5ccc6cn[nH]c6c5)c4)CC3)CC2)CC1` came in with an IC50 against Acetyl-CoA carboxylase of 57 nM.

On Acetyl-CoA carboxylase, `CC(=O)N1CCC(C(=O)N2CCC(N3CCN(C(=O)c4cc(-c5ccccc5)nc(-c5ccc6c(c5)CC(=O)N6)c4)CC3)CC2)CC1` came in with an IC50 of 54 nM.

Consider `CC(=O)N1CCC(C(=O)N2CCC(N3CCN(C(=O)c4cc(-c5cccc(F)c5)nc(-c5ccc6[nH]ccc6c5)c4)CC3)CC2)CC1`, for which the IC50 at Acetyl-CoA carboxylase is on record as 33 nM. Also, the Papp in data set [2] worked out at 19.9 ×10⁻⁶ cm/s.

Compound `CC(=O)N1CCC(C(=O)N2CCC(N3CCN(C(=O)c4cc(-c5ccc(F)cc5)nc(-c5ccc6[nH]ccc6c5)c4)CC3)CC2)CC1` registered an IC50 against Acetyl-CoA carboxylase of 48 nM. The Papp in data set [2] came to 44.3 ×10⁻⁶ cm/s.

The compound `CC(=O)N1CCC(C(=O)N2CCC(N3CCN(C(=O)c4cc(-c5cccc(C)c5)nc(-c5ccc6[nH]ccc6c5)c4)CC3)CC2)CC1` displayed an IC50 against Acetyl-CoA carboxylase of 37 nM. Besides, in data set [2], the Papp is 28.1 ×10⁻⁶ cm/s.

As for `CC(=O)N1CCC(C(=O)N2CCC(N3CCN(C(=O)c4cc(-c5ccc(C)cc5)nc(-c5ccc6[nH]ccc6c5)c4)CC3)CC2)CC1`, on Acetyl-CoA carboxylase, the IC50 was determined as 30 nM. In addition, in data set [2], the Papp is 39.8 ×10⁻⁶ cm/s.

With `COc1cccc(-c2cc(C(=O)N3CCN(C4CCN(C(=O)C5CCN(C(C)=O)CC5)CC4)CC3)cc(-c3ccc4[nH]ccc4c3)n2)c1`, the IC50 against Acetyl-CoA carboxylase is 32 nM.

`COc1ccc(-c2cc(C(=O)N3CCN(C4CCN(C(=O)C5CCN(C(C)=O)CC5)CC4)CC3)cc(-c3ccc4[nH]ccc4c3)n2)cc1` registered an IC50 on Acetyl-CoA carboxylase of 21 nM. Besides, in data set [2], the Papp turned out to be 21.5 ×10⁻⁶ cm/s.

For the compound `CC(=O)N1CCC(C(=O)N2CCC(N3CCN(C(=O)c4cc(-c5cccc(C(F)(F)F)c5)nc(-c5ccc6[nH]ccc6c5)c4)CC3)CC2)CC1`, the IC50 against Acetyl-CoA carboxylase worked out at 100 nM.

`CC(=O)N1CCC(C(=O)N2CCC(N3CCN(C(=O)c4cc(-c5ccccc5)nc(-c5ccc(C(N)=O)cc5)c4)CC3)CC2)CC1`: on Acetyl-CoA carboxylase, the IC50 amounted to 80 nM.

As to `CC(=O)N1CCC(C(=O)N2CCC(N3CCN(C(=O)c4cc(-c5ccccc5)nc(-c5ccc(CCO)cc5)c4)CC3)CC2)CC1`, the IC50 was 1620 nM in data set [3] and 27 nM at Acetyl-CoA carboxylase.

`CC(=O)N1CCC(C(=O)N2CCC(N3CCN(C(=O)c4cc(-c5ccccc5)nc(-c5ccc(CC(=O)O)cc5)c4)CC3)CC2)CC1` displayed an IC50 on Acetyl-CoA carboxylase of 75 nM.

Compound `CC(=O)N1CCC(C(=O)N2CCC(N3CCN(C(=O)c4cc(-c5ccccc5)nc(-c5ccc(OCCO)cc5)c4)CC3)CC2)CC1` had an IC50 against Acetyl-CoA carboxylase of 47 nM.

As for `CC(=O)N1CCC(C(=O)N2CCC(N3CCN(C(=O)c4cc(-c5ccccc5)nc(-c5ccc(CCCO)cc5)c4)CC3)CC2)CC1`, at Acetyl-CoA carboxylase, the IC50 was 70 nM.

Turning to `CC(=O)N1CCC(C(=O)N2CCC(N3CCN(C(=O)c4cc(-c5ccccc5)nc(-c5ccc6[nH]ccc6c5)c4)CC3)CC2)CC1`, the remaining at 0.25 h in data set [1] came to 64%. Further, the IC50 against Acetyl-CoA carboxylase is listed as 55 nM. The Papp in data set [2] came out at 46.5 ×10⁻⁶ cm/s.

On to `CC(=O)N1CCC(C(=O)N2CCC(N3CCN(C(=O)c4cc(-c5ccccc5)nc(-c5ccc6cc[nH]c6c5)c4)CC3)CC2)CC1`, for which the IC50 against Acetyl-CoA carboxylase is 47 nM.

In turn, `CC(=O)N1CCC(C(=O)N2CCC(N3CCN(C(=O)c4cc(-c5ccccc5)nc(-c5ccc6[nH]ncc6c5)c4)CC3)CC2)CC1` yielded an IC50 on Acetyl-CoA carboxylase of 42 nM.

For `CC(=O)N1CCC(C(=O)N2CCC(N3CCN(C(=O)c4cc(-c5ccccc5)nc(-c5ccc(O)cc5)c4)CC3)CC2)CC1`, the IC50 on Acetyl-CoA carboxylase worked out at 47 nM.

On Acetyl-CoA carboxylase, `CC(=O)N1CCC(C(=O)N2CCC(N3CCN(C(=O)c4cc(-c5ccccc5)nc(-c5cccc(CO)c5)c4)CC3)CC2)CC1` showed an IC50 of 47 nM.

As for `CC(=O)N1CCC(C(=O)N2CCC(N3CCN(C(=O)c4cc(-c5ccccc5)nc(-c5ccc(CO)cc5)c4)CC3)CC2)CC1`, on Acetyl-CoA carboxylase, the IC50 was 42 nM.
